Shown are actives, neighbours in structure and some others; about 3.4% of the full set was active somewhere.
TAAR1 ag: human TAAR1 agonism; CHO RD-HGA16 TAAR1, Fluo-8 calcium fluorescence; vehicle wells 0%, saturating PEA agonist 100%; activation, % at 3 µM; 0.99% of 360,000 active;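 active = activation above the mean activation of all test compounds in the run plus 3 SD, cut at about 38% in these data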
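Assay system: CHO-derived RD-HGA16 cells with stable Gα16 and human TAAR1; timing: 17-24 h seeding, 75 min 37 °C dye, 30 min RT; read-out: % activation from peak over basal fluorescence ratio, DMSO-to-PEA scaled; measured by: kinetic Fluo-8 calcium fluorescence; benchmarks: low control DMSO, high control PEA (EC100); doses: 3 µM single concentration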
LANA-H2B inh: blocks KSHV LANA binding to histone H2A/H2B; inhibition, % (concentration not given with the values); 0.6% of 320,000 active; cell-free LANA-H2A/H2B peptide, fluorescence polarization; AID 2629; Q9QR71; in the data active = inhibition mostly above about 10%, no sharp cut-off; inactive = mostly below about 6.7%
TAAR1 antagonist: human TAAR1 antagonism; Q96RJ0; CHO RD-HGA16 TAAR1, Fluo-8 calcium fluorescence, antagonist; inhibition, % at 3 µM; 1.5% of 360,000 active; AID 624466;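 active = inhibition above a per-plate cutoff, the mean inhibition of test compounds on that plate plus 3 SD, cut at about 49% in these data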;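 also: 0% = DMSO plus EC80 beta-PEA response and 100% = DMSO alone without agonist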
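System: CHO RD-HGA16 cells bearing hTAAR1. Reagent: EC80 β-phenethylamine stimulus. Schedule: seeding 17-24 h prior, 75-min 37 °C, 30-min RT dye loading. Signal: Fluo-8 intracellular calcium dye fluorescence, real-time kinetic reads. Read-out: % inhibition from peak post-agonist over basal fluorescence ratio. Benchmarks: vehicle wells and EC80 agonist wells. Replicates: n of 1.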
GPR7 antag: human neuropeptides B/W receptor 1 antagonism; GPR7-expressing cells, fluorescence antagonist assay; inhibition, % at 4.4 µM; 1.1% of 290,000 active; AID 1861; in the data active = inhibition above about 16%, passing the limit was not always enough;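 also: cells stimulated with the agonist NPW; 0% = agonist with vehicle and 100% = vehicle without agonist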
TRPML3 ag: human mucolipin-3 channel agonism. HEK293 TRPML3-YFP, Fluo-8 calcium fluorescence; 100% = the carbachol control signal. AID 1448. 0.29% of 220,000 active. Q8TDD5. activation, % at 3 µM;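 active = activation above its plate's cutoff, the mean activation of the plate's test wells plus 3 SD, cut at about 12% in these data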;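 also: 0% = DMSO only wells and 100% = carbachol wells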
Target sequence (Q8TDD5 whole entry, looked up): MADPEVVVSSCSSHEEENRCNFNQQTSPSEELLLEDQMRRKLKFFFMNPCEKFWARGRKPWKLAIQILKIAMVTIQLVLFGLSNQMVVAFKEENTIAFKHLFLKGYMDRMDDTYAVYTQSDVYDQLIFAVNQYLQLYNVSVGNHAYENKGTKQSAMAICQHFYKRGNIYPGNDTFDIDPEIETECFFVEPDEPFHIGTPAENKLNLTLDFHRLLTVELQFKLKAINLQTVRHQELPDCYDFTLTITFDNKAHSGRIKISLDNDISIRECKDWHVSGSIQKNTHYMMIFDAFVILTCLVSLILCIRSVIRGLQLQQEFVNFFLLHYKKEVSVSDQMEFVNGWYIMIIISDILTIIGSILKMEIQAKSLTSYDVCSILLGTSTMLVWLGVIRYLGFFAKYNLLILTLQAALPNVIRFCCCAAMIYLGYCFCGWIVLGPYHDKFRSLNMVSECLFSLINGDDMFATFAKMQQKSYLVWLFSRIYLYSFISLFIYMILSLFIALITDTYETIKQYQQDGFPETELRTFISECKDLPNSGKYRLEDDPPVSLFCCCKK
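system = HEK293 cells stably carrying human TRPML3-YFP | doses = one concentration, 3 µM nominal, 0.3% DMSO | timing = dye loading 1 h 37 °C then 30 min ambient, 125 s read | detection = Fluo-8 calcium dye fluorescence, ex 470-495, em 515-575 nm | benchmarks = high control carbachol 87 µM, low control DMSO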
TRPN1 ag: activates the zebrafish TRPN1 channel; HEK293 zebrafish TRPN1-YFP, Fluo-8 calcium fluorescence; 100% = response to 87 µM carbachol; activation, % at 3 µM; 0.18% of 220,000 active; AID 1424;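 active = activation above its plate's cutoff, the mean activation of test wells on that plate plus 3 SD, cut at about 19% in these data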;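 also: 0% = DMSO alone and 100% = 87 µM carbachol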
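Control set: carbachol 87 µM as high control, DMSO as low control; system: HEK293 stable line with zebrafish TRPN1-YFP; read-out: % activation versus carbachol response; detection: intracellular calcium fluorescence with Fluo-8; doses: single test compound dose, 3 µM nominal, 0.3% DMSO; schedule: dye 1 h 37 °C plus 30 min RT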
GPR7 antag conf: confirmation of human GPR7 antagonists | shares compounds with GPR7 antag | GPR7-expressing cells, calcium fluorescence antagonist mode | inhibition, % at 4.4 µM | 52% of 2,400 active | AID 1952; in the data active = inhibition above about 24%;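 also: stimulated with the GPR7 agonist NPW; 0% = agonist plus vehicle and 100% = vehicle alone without agonist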
MCHR1 antag: counter-screen for GPR7 antagonists: antagonists of human MCHR1. 62% of 2,400 active. shares compounds with GPR7 antag. MCHR1-expressing cells, fluorescence antagonist assay. inhibition, % at 4.4 µM; in the data active = inhibition above about 22%;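 also: 0% = vehicle with agonist and 100% = vehicle without agonist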
The depositor's hits bear a star; · = no result shown.

SMILES | TAAR1 ag | LANA-H2B inh | TAAR1 antagonist | GPR7 antag | TRPML3 ag | TRPN1 ag | GPR7 antag conf | MCHR1 antag
O=C(Cn1cc(S(=O)(=O)N2CCCC2)c(S(=O)(=O)N2CCCC2)c1)NCc1ccco1 | 9 | 2 | -15 | -9 | · | · | · | ·
CCN(CC)S(=O)(=O)c1ccc(N2CCc3ccccc3C2)nc1 | 2 | 1 | -1 | -10 | · | · | · | ·
CCc1cccc(CC)c1NC(=O)Cn1c(-c2ccc(F)cc2)noc1=O | 4 | -2 | 4 | 27* | 0 | -2 | 16 | 18
COc1ccc(Nc2nnc(-c3ccc(O)cc3)c3ccccc23)cc1 | 15 | -4 | -5 | 61* | -1 | -3 | 71* | 74*
CCCC1=Nc2cc(C(=O)N3CCN(c4ccccn4)CC3)ccc2Sc2ccc(C)cc21 | -1 | 2 | 22 | -13 | · | · | · | ·
CCOc1ccccc1C=NNC(=O)C1CC1 | 1 | · | -10 | · | · | · | · | ·
COc1ccc(CNC(=O)CSc2nnc(C)c(=O)[nH]2)cc1 | 1 | 1 | -9 | 25* | -1 | -2 | -6 | 0
OCCN1CCN(CCSc2ccccc2)CC1 | 7 | 1 | 11 | -7 | 1 | 0 | · | ·
COc1ccc(CCNC(=O)C2CCN(S(=O)(=O)c3c(C)noc3C)CC2)cc1OC | 5 | -1 | -11 | 29* | 1 | 2 | 16 | 1
C=CCc1cccc(Cl)c1OCCCNC1CCCC1 | 6 | 2 | 8 | 30* | · | · | 31* | 21*
CN(CC(=O)O/N=C(\N)c1ccccn1)S(=O)(=O)c1ccccc1 | 4 | -2 | 1 | 10 | 0 | 0 | · | ·
COC(=O)c1ccc(Cn2c(C)c(C(=O)NCc3cccs3)sc2=O)o1 | 1 | · | -10 | · | · | · | · | ·
CCOC(=O)Cc1n[nH]c(=O)c2ccccc12 | 9 | 7 | 2 | -7 | 1 | 1 | · | ·
CCc1ccccc1NC(=O)CN(C)Cc1c(O)ccc2ccccc12 | 9 | 0 | -10 | 1 | · | · | · | ·
Cc1ccc(NC(=O)COc2ccccc2CNC(C)(C)CC(C)(C)C)cc1 | 46* | -3 | -3 | 25* | 0 | 0 | 35* | 46*
Cc1cccc(N(CC(=O)N2CCCC2)S(=O)(=O)c2ccccc2)c1 | 9 | 1 | -7 | 23* | 0 | -1 | -11 | 1
COc1ccccc1N1CCN(C(=O)c2ccc(N(C)S(=O)(=O)c3ccccc3)cc2)CC1 | 3 | -1 | 14 | 3 | · | · | · | ·
CCOc1cc(CNC2CCCC2)cc(Cl)c1OCc1ccccc1 | 58* | -4 | 19 | 26* | 0 | -1 | 40* | 30*
CC(C)(C)c1ccc(OCCCCCCN2CCNCC2)cc1 | 31 | 2 | -38 | · | · | · | · | ·
CCOc1ccc(C2CC(c3ccccc3C)n3ncnc3N2)cc1 (stereo not given) | 3 | -4 | -9 | 37* | 1 | 4 | 22 | 24*
Cc1cc2cc(CNC(=S)Nc3ccc(OC(F)F)cc3)ccc2n1C | 9 | -3 | -36 | 50* | 1 | 2 | -12 | 51*
Cc1[nH]c2ccccc2c1CC(=O)Nc1ccc(Nc2cccnc2)c(-c2ccc(Oc3ccccc3)cc2)c1 | 0 | · | 9 | · | · | · | · | ·
CCN(CC(=O)Nc1ccc(NC(C)=O)cc1)C(=O)C1(c2ccc(Cl)cc2)CCC1 | 5 | · | 11 | · | · | · | · | ·
CCCCc1ccc(-c2ccc(Br)cc2)nc1 | -1 | 0 | -11 | 30* | 0 | 0 | -17 | 0
